The values that follow come from ChEMBL document CHEMBL3232775, “Synthesis and evaluation of amide side-chain modified Agomelatine analogues as potential antidepressant-like agents” (Bioorg Med Chem Lett, 2014).

Broadly, the logP is the decadic logarithm of the partition coefficient of the neutral form, usually between octanol and water.

Calls of active or inactive are those of the source. The rule behind the calls is not given here.

The nature of data set [1]: Cytotoxicity against human HEK293 cells assessed as inhibitory rate at 80 uM after 24 hrs by MTT assay. It is filed as cell-based. The note with it: read-out: INH. In a few lines: (§1)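 Human normal liver L02 cells and human embryonic kidney 293 cells treated with compound at 80 μM for 24 h. Viability of untreated cells taken as 100%; inhibitory rate reported as mean ± SD of three independent experiments.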
On the technique in general: Tetrazolium dyes change colour on reduction, which living cells bring about.

The nature of data set [2]: Octanol-water partition coefficient, log P of the compound. It is filed as physicochemical.
Another data set concerns PC-12. The data set can be described thus: Inhibition of corticosterone-induced rat PC12 cells lesions assessed as protection rate at 1.25 uM after 24 hrs by MTT assay. Type of data set: functional. Also on record: scale not given: the % may be the effect or the level left. An outline of the steps: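 Rat PC12 cells injured with corticosterone and co-treated with compound at 1.25 μM, absorbance read 24 h after treatment. Protection rate = (A_d − A_c)/A_c × 100%, where A_c is the mean absorbance of corticosterone-only controls and A_d that of corticosterone plus compound. Six independent experiments, ± SD.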

The nature of data set [3]: Cytotoxicity against human L02 cells assessed as inhibitory rate at 80 uM after 24 hrs by MTT assay. The note with it: read-out: INH. It is filed as cell-based. In a few lines: as §1
The test system of a further data set is Mus musculus. Put plainly: Antidepressant activity in C57 mouse assessed as decrease in immobility time at 32 mg/kg, ip on days 2 to 15 by forced swimming test. Also on record: dose 32 mg/kg. It is filed as functional, organism-based.

With `COc1ccc2cccc(CCNC(=O)N3CCN(C)CC3)c2c1`, the cytotoxicity at 24 h, 80 µM in data set [1] came out at 46.6%; in data set [3], 20.1%. This compound also came in with a logP in data set [2] of 1.88. In addition, in the data set on PC-12, the Activity is reported as 13.6%.

For the compound `COc1ccc2cccc(CCNC(=O)N3CCCC3)c2c1`, the results for the cytotoxicity at 24 h, 80 µM in data set [1] and in data set [3] were 28.4% and 19.3%, respectively. The logP in data set [2] was -0.52. In addition, the Activity in the data set on PC-12 worked out at 9.8%.

As for `COc1ccc2cccc(CCNC(=O)CC3(CC(=O)O)CCCC3)c2c1`, the cytotoxicity at 24 h, 80 µM in data set [1] was 13.4%; in data set [3], 4.1%. This compound also gave a logP in data set [2] of -1.17. Further, the Activity in the data set with PC-12 is -17.5%.

Turning to `COc1ccc2cccc(CCNC(=O)N(C)CCO)c2c1`, the cytotoxicity at 24 h, 80 µM is 7.1% in data set [1] and 5.5% in data set [3]. The compound further had a logP in data set [2] of 1.12. The Activity in the data set with PC-12 is recorded as -19.5%.

Turning to `COc1ccc2cccc(CCNC(=O)/C(Cl)=C(\Cl)C(=O)O)c2c1`, the cytotoxicity at 24 h, 80 µM in data set [1] came out at 18.6%; in data set [3] it was 3.8%. For the same compound, the logP in data set [2] amounted to 1.18. Also, the Activity in the data set with PC-12 is recorded as -8.4%.

Turning to `COc1ccc2cccc(CCN3C(=O)C(C)=C(C)C3=O)c2c1`, the cytotoxicity at 24 h, 80 µM amounted to 9.6% in data set [1] and 13.8% in data set [3]. Besides, the outcome in the data set on Mus musculus was Active. Also, the logP in data set [2] was determined as 1.53. Further, the Activity in the data set with PC-12 amounted to 34.2%.

`COc1ccc2cccc(CCNC(=O)N3CCC(c4ccccc4)CC3)c2c1`: the cytotoxicity at 24 h, 80 µM in data set [1] amounted to 16.5%; in data set [3] it was 8.6%. In data set [2], the logP came to 2.05. The Activity in the data set on PC-12 is given as 2.5%.

As for `COc1ccc2cccc(CCNC(=O)/C(C)=C(\C)C(=O)O)c2c1`, the figures for the cytotoxicity at 24 h, 80 µM in data set [1] and in data set [3] were 13.2% and 5.8%, respectively. This compound came in with a logP in data set [2] of 2.01. Besides, in the data set on PC-12, the Activity turned out to be 2.8%.

In the case of `COc1ccc2cccc(CCN3C(=O)CC(C)(C)CC3=O)c2c1`, the values for the cytotoxicity at 24 h, 80 µM in data set [1] and in data set [3] were 41.9% and 10.4%, respectively. In data set [2], this compound showed a logP of 2.78. In addition, the Activity in the data set with PC-12 is -50.3%.

For `COc1ccc2cccc(CCNC(=O)N3CCC3)c2c1`, the cytotoxicity at 24 h, 80 µM in data set [1] came to 28.4%; in data set [3], 18.4%. In addition, in data set [2], the logP amounted to 1.56. Also, the Activity in the data set on PC-12 amounted to 15.7%.

Turning to `COc1ccc2cccc(CCNC(=O)CCC(=O)O)c2c1`, the cytotoxicity at 24 h, 80 µM in data set [1] amounted to 13.9%; in data set [3], 3.1%. In addition, the logP in data set [2] was 1.35. In the data set with PC-12, the Activity is reported as 11%.

Regarding `COc1ccc2cccc(CCN3C(=O)C(Cl)=C(Cl)C3=O)c2c1`, the values for the cytotoxicity at 24 h, 80 µM in data set [1] and in data set [3] were 17.2% and 3.4%, respectively. In data set [2], this compound showed a logP of 1.99. Besides, the Activity in the data set on PC-12 is -12.8%.

Regarding `COc1ccc2cccc(CCN3C(=O)c4ccc(Br)cc4C3=O)c2c1`, the cytotoxicity at 24 h, 80 µM in data set [1] was 11.5%; in data set [3] it was 9.1%. The same compound showed a lipophilicity (logP) in data set [2] of 2.57. In addition, in the data set on PC-12, the Activity is -10.5%.

Turning to `CCN1CCN(C(=O)NCCc2cccc3ccc(OC)cc23)CC1`, the cytotoxicity at 24 h, 80 µM in data set [1] was determined as 3.9%; in data set [3] it was 3.1%. In addition, the lipophilicity (logP) in data set [2] was 1.35. In addition, in the data set with PC-12, the Activity was -7.7%.

With `COc1ccc2cccc(CCNC(=O)/C=C/C(=O)O)c2c1`, the cytotoxicity at 24 h, 80 µM in data set [1] came to 33%; in data set [3] it was 3.4%. In the data set on Mus musculus, the result was inactive. In addition, the logP in data set [2] is 1.54. Also, the Activity with PC-12 was 23.2%.

In the case of `COc1ccc2cccc(CCNC(=O)N3CCN(C(=O)OC(C)(C)C)CC3)c2c1`, the cytotoxicity at 24 h, 80 µM in data set [1] was found to be 13.3%; in data set [3] it was 3%. This compound returned a logP in data set [2] of 1.06. For the same compound, the Activity in the data set with PC-12 stood at 6.3%.

On to `CNCCC(Oc1ccc(C(F)(F)F)cc1)c1ccccc1` (stereo not drawn) [FLUOXETINE], for which, in the data set on PC-12, the Activity is on record as 19.7%.

For the compound `COc1ccc2cccc(CCNC(C)=O)c2c1` [AGOMELATINE], the cytotoxicity at 24 h, 80 µM in data set [1] came out at 26.6%; in data set [3], 20.2%. In data set [2], this compound registered a logP of 1.62. Besides, the Activity in the data set with PC-12 was found to be 26.2%.

`COc1ccc2cccc(CCNC(=O)N3CCCCC3)c2c1`: the values for the cytotoxicity at 24 h, 80 µM in data set [1] and in data set [3] were 16.6% and 22.6%, respectively. The compound also registered a logP in data set [2] of 2.81. Also, the Activity in the data set with PC-12 was -11.5%.

On to `COc1ccc2cccc(CCN3C(=O)CCC3=O)c2c1`, for which the cytotoxicity at 24 h, 80 µM in data set [1] turned out to be 8.1%; in data set [3], 8.5%. The compound further had a logP in data set [2] of 1.87. Further, the Activity in the data set with PC-12 is -16.8%.

With `COc1ccc2cccc(CCNC(=O)CC(C)(C)CC(=O)O)c2c1`, the cytotoxicity at 24 h, 80 µM in data set [1] was 34.1%; in data set [3] it was 5.7%. The logP in data set [2] amounted to 1.75. Further, the Activity in the data set on PC-12 was found to be 6.3%.
